In the data set the test system is MS2 coat protein. The data set is described as follows: apparent Kd, MS2 coat protein; higher = weaker binding; RNA-MaP array; FMN 200 µM where present. In short, it runs like this:
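Each design was made on Illumina sequencing-chip clusters by stalled E. coli RNA polymerase and titrated with SNAP-549-labelled MS2 coat protein from 0.7 or 1.5 nM, doubling to 3 µM, in the absence and then the presence of constant ligand. The buffer was 100 mM Tris-HCl pH 7.5, 80 mM KCl, 4 mM MgCl2, BSA, DTT, yeast tRNA and Tween-20. The apparent Kd is the median of filtered per-cluster fits of binding curves, with green signal normalised to red-channel RNA signal and control-cluster median Fmax.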

The mark [1] stands for this setting: designed as: OFF switch for flavin mononucleotide, no ligand.
Setting [2] is: ligand present: flavin mononucleotide, designed as: OFF switch for flavin mononucleotide.
[3] abbreviates: designed as: ON switch for flavin mononucleotide, no ligand.
Setting [4] is: ligand present: flavin mononucleotide, designed as: ON switch for flavin mononucleotide.

With “GUUUUUUGUCAUGUACAUGAGGAACAUGAGGAUCACCCAUGUAGAAGGAAUUUUUUUAAGUUUAGUUAGGAUAUACAUAUAUUA”, the apparent Kd (usually a dissociation constant that holds for the conditions of the assay) stood at 49 nM under setting [1] and 24.7 nM under setting [2].

On to “CCGGAAGGUUAGGAUAUGCUUCCACAUAUCUAAGCAGAAGGAACCACAUGAGGAUCACCCAUGUUUAUGGGCCG”, for which the “apparent Kd” value runs as follows: under setting [1], 262 nM; under setting [2], 261 nM.

“GGGCCCGGAGGAUAUACAAUGGGCCCGGGAAAUUGGGCCCUACAUGAGGAUCACCCAUGUAGAAGGUUGGGCCC”: the “apparent Kd” value was 12.8 nM under setting [1] and 13.6 nM under setting [2].

Take “AUUAAACAUGAGGAUCACCCAUGUCAACAAAGUCGAGGAUAUGGGCAUAUUAUCUUAUUACCAGAAGGCGAAUAAU”: the “apparent Kd” value under setting [3] was found to be 390 nM and the “apparent Kd” value under setting [4] stood at 44 nM.

For “GUCUUACAUGAGGAUCACCCAUGUGAGGAUAUGGUUUCGCUGGCCGUAGCCAGUGGAACCAGAAGGCGCAUGAU”, the “apparent Kd” value under setting [1] is 25.7 nM and the “apparent Kd” value under setting [2] came to 44.9 nM.

Regarding “UUAAAUCGAAACAUGAGGAUCACCCAUGUGUUGUAAUUAAUAUAGGAUAUGUGUAUACUUUUAUGACAGAAGGAUGAUAAUACU”, the “apparent Kd” value by setting is: under setting [3], 21.5 nM; under setting [4], 14.4 nM.

As for “AGGUAGCAAGGAUAUACAACUUUGGGCACUGCCUCUUGGAGACAUGAGGAUCACCCAUGUAGAAGGUGCAGGCC”, the “apparent Kd” value under setting [1] turned out to be 13.2 nM and the “apparent Kd” value under setting [2] was found to be 33.9 nM.

Consider “UGUUGUAUUACAGGAUAUCUAUAAUUUUUAUUUAGAGAAGGGUAUUCACAUGAGGAUCACCCAUGUAUAUACGAGGAAGUUGUG”, for which the “apparent Kd” value reads like this: under setting [3], 43.5 nM; under setting [4], 45.8 nM.

Turning to “CAGACACAUCUAGGAUAUGGUGAUGCUCAAAACACAUGAGGAUCACCCAUGUAGCCUGUGUAUAAUCAGAAGGAGAACCGUGUA”, the “apparent Kd” value under setting [3] is 84.6 nM and the “apparent Kd” value under setting [4] amounted to 500 nM.

For the sequence “CCGCAGUGUCUUCAGAAGACAUGAGGAUCACCCAUGUACCAGGAGGAUAUAGUGCGCUUUCCGCGCUAGAAGGCUUGGAUAUAG”, the “apparent Kd” value amounted to 115 nM under setting [1] and 70.8 nM under setting [2].

On to “GAGCGAAAGCUCAAUGUCGAUAGCAGAAGGACAUCCAACAACAUGAAAACAUGAGGAUCACCCAUGUAGGAUAUGCUAUCGACU”, for which the “apparent Kd” value is, setting by setting: under setting [1], 6.8 nM; under setting [2], 7.4 nM.

With “AGCUCCGCGGCCACUUAUUGUGCACAUGAGGAUCACCCAUGUCAGGAUAUCCUUGAGCCUCACAAGGAGAAGGGACAUAAGGUU”, the “apparent Kd” value under setting [1] came to 643 nM and the “apparent Kd” value under setting [2] is 334 nM.

For the sequence “GAAAAGUAAGGAUAUGCACACAGUGAGGAAACUCACUGUGUGCAGAAGGUACAUGAGGAUCACCCAUGUUUCUC”, the “apparent Kd” value came to 38.1 nM under setting [1] and 187 nM under setting [2].

On to “UACAUCACGUAAGGAUAUACACGGGUUUCAAGAGUAGAAGGUACAAACAUGAGGAUCACCCAUGUAGACAUGGUUAAUAUUGUA”, for which the “apparent Kd” value is, setting by setting: under setting [3], 54.3 nM; under setting [4], 40.6 nM.

On to “CGCUACUACCAGAAGGACAUGAGGAUCACCCAUGUAGGAUAUGGGUUACACGUUCCUGUGUAUUGUUACUACGCUACGUAUGCG”, for which the “apparent Kd” value under setting [3] was 168 nM and the “apparent Kd” value under setting [4] turned out to be 11.9 nM.

Take “AUCAGCUCGUGAGGAUAUACGUCACUGCGUCAGCAGUGUGGUAAGAUCACAUGAGGAUCACCCAUGUAGAAGGCACGAGCUGAU”: the “apparent Kd” value by setting is: under setting [1], 66.2 nM; under setting [2], 837 nM.

With “AGAUAUGAUGCAGGAUAUCUAUCUUGAAUGAGGAGAGAAGGGCAAACAGAGACAUAAGCCUUAUUACAUGAGGAUCACCCAUGU”, the “apparent Kd” value is 10.1 nM under setting [1] and 8.83 nM under setting [2].

As to “GACGGGAAUGAGAAGGGUCACAUGAGGAUCACCCAUGUGCUCUUCGCCGUGACAGGAUAUCAUUGCCGCCAGGUUAGAUUUUUG”, the “apparent Kd” value was found to be 7.87 nM under setting [1] and 22.3 nM under setting [2].

For “AAGUAGGGAGGAUAUACAUGGAUAUACAUUCAUGUGGACCUACAUGAGGAUCACCCAUGUAGAAGGCCCUAAUA”, the “apparent Kd” value worked out at 37.1 nM under setting [1] and 43.5 nM under setting [2].

With “CCCACGCAUGAGAAGGGACAGGCGUGCAAUUCGACAUGAGGAUCACCCAUGUCAGGAUAUCAGUUAAGGUGGGCAGAACCAAUG”, the “apparent Kd” value under setting [1] stood at 16.9 nM and the “apparent Kd” value under setting [2] came to 76.7 nM.

On to “GUUAUAAAGGUAGGAUAUAGUAUUAUAAUUAAAUUAGAAGGAUCUCACAUGAGGAUCACCCAUGUAAGAGGAUCACCCAUGUAG”, for which the “apparent Kd” value was determined as 20.7 nM under setting [1] and 15.9 nM under setting [2].

Turning to “GUGGCGACGUAGAAGGGUGACAUGAGGAUCACCCAUGUGCCGAUAUUUCUCGAGAUAUGUCGGCCACAGGAUAUACGUGCCAUC”, the “apparent Kd” value under setting [3] turned out to be 40.1 nM and the “apparent Kd” value under setting [4] was found to be 56 nM.

Take “GGAGAUACAUGAGGAUCACCCAUGUAGGAUAUCGAGUAUAUAUAUGGCGAAAGCCAUAUAUAUAUCGAGAAGGGCGUACACACC”: the “apparent Kd” value runs as follows: under setting [1], 8.84 nM; under setting [2], 7.75 nM.

For the sequence “UUCAGCUCGUGAGGAUAUACAUGUGCUGGAAACAGCACUAAUAGAAUCACAUGAGGAUCACCCAUGUAGAAGGCACGAGCUGAG”, the “apparent Kd” value is, setting by setting: under setting [1], 17.2 nM; under setting [2], 40.1 nM.

With “AACGAGCUAGGAUAUGCACGGAAAAGCGUGGUCACUUAUGGACAUGAGGAUCACCCAUGUAGAAGGAGCGACGC”, the “apparent Kd” value runs as follows: under setting [1], 22.5 nM; under setting [2], 18.9 nM.

Take “GUAUCGUAUGUGAGGAUAUAUUUGUCCUUGGAUUUGUAGAAGGCACAUGAGGAUCACCCAUGUCCUAGUGGUCC”: the “apparent Kd” value was 35.1 nM under setting [1] and 34.9 nM under setting [2].

“CCGCAUAUGGAGGAUAUCGUAUCGGAAACGAUACGAGAAGGCUAAACAUGAGGAUCACCCAUGUUCCUUAACGG”: the “apparent Kd” value under setting [1] came to 18.1 nM and the “apparent Kd” value under setting [2] came out at 18.1 nM.

Regarding “UUUUUAUAACAAGGAUAUACUAAACAUGAGGAUCACCCAUGUAAUAUUAUGAGUGAGAGAGAUAAGUAGAAGGUGUAUUAUUUU”, the “apparent Kd” value by setting is: under setting [1], 100 nM; under setting [2], 137 nM.

Turning to “GCGUGACGGUGCGCGAGUGGACGGAGAAGGCAGACAUGAGGAUCACCCAUGUGAGCCUGCUAUUCUGAGGAUAUCCGUUCGCAC”, the “apparent Kd” value is, setting by setting: under setting [1], 32.5 nM; under setting [2], 150 nM.

Regarding “CGGUGACUGGUGAGGAUAUCGUGUUCGAAAGAACGUGAGAAGGCACAUGAGGAUCACCCAUGUGAUCCUCAUCG”, the “apparent Kd” value is, setting by setting: under setting [1], 26.1 nM; under setting [2], 163 nM.

For “GGAAUAUUUACAGGAUAUGUUUUGUUAAGUCGAGCAGAAGGGUGGAUGUCUUACACGGUUUGUUACAUGAGGAUCACCCAUGUC”, the “apparent Kd” value stood at 264 nM under setting [3] and 260 nM under setting [4].

Consider “AAAAAAAAAACAUAGGAUAUCCGGGCCGGGACAUGAGGAUCACCCAUGUCAAAAAAAAUUGGCCCGGAGAAGGAUGAAAAAAAAAA”, for which the “apparent Kd” value runs as follows: under setting [3], 15.5 nM; under setting [4], 14.9 nM.

Regarding “CCAGGCUGUGUGAGGAUAUGCUGGUCCUUGGAUCAGCAGAAGGCACAUGAGGAUCACCCAUGUGAGGAGCUUGG”, the “apparent Kd” value came to 20.2 nM under setting [1] and 98.8 nM under setting [2].

Regarding “GUAGCGCUUGACAUGAGGAUCACCCAUGUUAGAUUGUUAUGUCAGGAUAUAGUCUAGAAACUAGACUAGAAGGGAUAUGCUACU”, the “apparent Kd” value under setting [3] was 251 nM and the “apparent Kd” value under setting [4] was 39.8 nM.

As to “CUGCUUCCCAGUAUGGGUAUUUAUACAGAAGGCCAGACACAUGAGGAUCACCCAUGUCAAGUAAUGGAGGAUAUGUUAUUGUCG”, the “apparent Kd” value was 10.9 nM under setting [3] and 4.97 nM under setting [4].

On to “ACGCUUUAUGUAGGAUAUUCAGAGAAAGAGAAAGAAGAAGGACAUGAGGAUCACCCAUGUAAGAAGUAGAUAGAGAUGAUACAU”, for which the “apparent Kd” value amounted to 76.4 nM under setting [1] and 66.1 nM under setting [2].

Values taken from the EternaBench riboswitch data.
